# Compound activity (PubChem BioAssay)
# CHOP UPR activ – apoptotic UPR (CHOP) activation; CHO-CHOP luciferase reporter, luminescence; percent of tunicamycin response over DMSO baseline; activation, % at 10 µM; 0.34% of 330,000 active; AID 449763;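 active means at 10 µM dose, activation of 40% or more, normalized to positive control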;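 further: 100% = tunicamycin at 10 µg/mL and 0% = DMSO alone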
#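 Dosing – one dose, 10 µM in 0.5% DMSO · System – CHO-CHOP cells, stable luciferase reporter of PERK-eIF2a-CHOP signalling · Input – 500 cells/well · Control set – tunicamycin 10 µg/mL final as positive, DMSO-only wells as negative · Timing – 6 h compound treatment, 37 °C · Measure – % activation vs tunicamycin · Technique – luminescence read with Steady-Glo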
# UCH37 inh – human UCH37 deubiquitinating enzyme inhibition | purified proteasome/UCH37, Ub-AMC cleavage fluorescence | AID 588478 | 0.33% of 330,000 active | inhibition, % (test concentration not listed) | Q9Y5K5;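 active means mean inhibition over replicate wells above about 20%, limit read from the data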;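 further: 0% = compound-free wells with enzyme and 100% = wells lacking proteasome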
# Target sequence (Q9Y5K5 whole entry, looked up): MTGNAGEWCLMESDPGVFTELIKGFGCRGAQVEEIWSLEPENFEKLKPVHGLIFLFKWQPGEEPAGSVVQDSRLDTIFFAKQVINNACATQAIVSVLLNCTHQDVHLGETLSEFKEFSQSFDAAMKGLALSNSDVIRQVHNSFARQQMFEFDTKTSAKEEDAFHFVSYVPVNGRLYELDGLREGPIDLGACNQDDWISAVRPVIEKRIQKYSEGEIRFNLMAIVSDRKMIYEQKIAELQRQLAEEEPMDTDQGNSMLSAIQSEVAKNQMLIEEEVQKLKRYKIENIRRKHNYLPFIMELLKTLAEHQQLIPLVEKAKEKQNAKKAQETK
#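 Schedule: 30 min plus 25 min, room temperature / Material: human UCH37 within purified proteasomes / Technique: AMC fluorescence intensity at 355/460 nm / Buffer or medium: pH 7.4 Tris-HCl (50 mM) with ovalbumin, ATP-MgCl2, DTT / Controls: wells without proteasome as full block, compound-free enzyme plus substrate as uninhibited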
# CHOP inh – blocks CHOP induction under ER stress. 3.8% of 220,000 active. CHO-K1 CHOP-promoter luciferase, tunicamycin-induced, 15-18 h. inhibition, % at 10 µM;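 active means compounds that reduced the stress-induced luciferase reporter signal by more than about 70% of percent inhibition, limit read from the data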;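 further: 0% = tunicamycin plus vehicle and 100% = wells without tunicamycin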
# CTSL1 counter – counter-screen for PFM18AAP inhibitors: inhibitors of F. hepatica cathepsin L1; recombinant F. hepatica cathepsin L1, Z-Leu-Arg-MCA fluorescence; inhibition, % at 5.96 µM; 0.49% of 300,000 active;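 active means inhibition above the mean of all tested compounds plus 3 SD, set per screening campaign, cut at about 17% in these data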;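 further: 0% = plate median of test compound wells and 100% = 1 µM Z-Phe-Ala-diazomethylketone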
# XBP1 UPR activ – activators of adaptive arm of unfolded protein response (XBP1); CHO-XBP1 luciferase reporter, IRE1-XBP1 UPR activation, luminescence; percent of tunicamycin response, DMSO as zero; activation, % at 20 µM; 0.33% of 330,000 active; AID 463104;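 active means versus positive control, 20 µM dose yields 30% or more activation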;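 further: 100% = tunicamycin at 10 µg/mL and 0% = DMSO only wells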
#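 Material – CHO cell line with stable XBP1 luciferase reporter · Buffer or medium – F12 plus 10% FBS · Compound – single point, 20 µM final compound, 1% DMSO · Schedule – 16-18 h cell attachment at 37 °C, then 6 h compound exposure · Signal – Steady-Glo luminescence read · Benchmarks – high control tunicamycin 10 µg/mL final, low control DMSO vehicle only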
# Starred values were filed as active, the others as inactive; x = no result given. Shown is part of a subset that was picked to be rich in hits.
SMILES,CHOP UPR activ,UCH37 inh,CHOP inh,CTSL1 counter,XBP1 UPR activ
Cn1nc(C(=O)Nc2cccc(C(F)(F)F)c2)ccc1=O,0.2,2.8,-11.5,-1.0,-1.7
CCOc1ccc(NC(=S)Nc2ccc(OCC)cc2)cc1,0.6,0.6,8.2,-5.2,-1.9
c1ccc(-c2cc(-c3ccncc3)nc3ccc4ccccc4c23)cc1,1.9,-37.6,88.8*,2.0,1.6
O=C(Cn1cc(C(F)(F)F)ccc1=O)NN=Cc1ccc(Cl)cc1,x,1.5,x,x,x
COC(=O)c1cccc(S(=O)(=O)N2CCOCC2)c1,-1.3,4.7,-2.8,6.8,-1.5
CCOC(=O)c1c(C)[nH]c(C(=O)OCC(=O)Nc2ccc(OCC)cc2)c1C,5.2,5.5,19.5,-4.5,-1.8
CC1C(=NO)C(C)C(c2ccccc2)NC1c1ccccc1 (stereo not drawn),-1.9,4.0,16.3,-2.3,-0.2
CC1=C(C(=O)OC(C)C)C(c2cccnc2)C2=C(CCCC2=O)N1 (stereo not drawn),-1.8,-405.5,91.2*,-2.3,0.5
O=c1[nH]c(CSc2ncnc3sccc23)nc2cc(C(F)(F)F)ccc12,-1.5,0.9,88.7*,-1.8,-2.7
CC(C)n1c(N=Cc2c[nH]c3ccccc23)nc2ccccc21,x,1.5,x,x,x
O=c1cc(-c2ccccc2)nc(N2CCN(Cc3ccc4c(c3)OCO4)CC2)[nH]1,0.2,5.1,70.7*,7.0,-1.8
COc1ccc(NC(=O)CN(C)C(=O)/C=C/c2cn(-c3ccccc3)nc2-c2ccc(C)cc2)cc1,0.6,-3.6,x,20.0*,0.5
Cc1ccc(C=NNC(=S)NC(C)C)o1,x,4.6,x,x,x
CCC(=O)Oc1oc(-c2ccccc2)nc1C=Nc1ccc(C)cc1,6.5,1.2,-57.0,26.5*,4.3
Cc1ccc(N)cc1O,-0.9,-0.9,x,x,-0.2
O=C(CN1CCCCCCC1)NN=Cc1ccc(F)c(F)c1,x,2.6,x,x,x
Oc1ccc(-c2csc(Nc3ncccn3)n2)c(O)c1,3.8,1.6,93.5*,4.0,-2.5
O=C(N/N=C/C=C/c1ccccc1)c1cccc(Br)c1,1.3,x,-2.9,17.7*,2.5
CCC(C)Sc1nc2c(cnn2-c2ccccc2)c(=O)[nH]1 (stereo not drawn),-0.8,3.3,77.7*,8.2,7.5
N#Cc1c(N=Cc2cccs2)sc2c1CCC2,x,4.0,x,x,x
Cc1cc(C=NNC(=O)C(=O)NCc2ccccn2)c(C)n1-c1ccccc1,x,7.9,x,x,x
COc1cc(/C=C/C(=O)O)cc(S(=O)(=O)Nc2ccccc2Oc2ccccc2)c1OC,-2.4,2.8,-3.8,20.8*,-4.0
O=C(NC1CCCN(Cc2ccc(Cl)cc2)C1)c1c(F)cccc1F (stereo not drawn),-1.1,5.2,x,28.1*,-2.3
CCc1ccccc1NC(=O)CSc1nnc([C@@H](N)Cc2ccccc2)o1,-2.6,2.2,4.3,68.1*,1.4
O=S(=O)(Nc1ccc(N=Nc2ccc(O)c3ccccc23)cc1)c1ccccc1,2.1,9.5,89.2*,1.8,4.3
SMILES,CHOP UPR activ,UCH37 inh,CHOP inh,CTSL1 counter,XBP1 UPR activ
CCn1c(Cc2ccc(OC)cc2)nnc1SCC(=O)Nc1nc2ccccc2s1,-1.2,-1.3,83.1*,0.7,1.9
CSCCC(NS(=O)(=O)c1ccc2c(c1)oc(=O)n2C)C(=O)NC1CCN(Cc2ccccc2)CC1 (stereo not drawn),1.3,4.4,36.4,41.4*,-0.6
COc1ccc(Br)cc1C=Nn1c(-c2ccccc2)n[nH]c1=S,x,3.6,x,x,x
COc1ccccc1C(=O)NC(CCSC)C(=O)NCC(c1cccs1)N(C)C (stereo not drawn),-0.8,-1.2,x,4.0,-2.7
O=c1[nH]c(CSc2ncc(C(F)(F)F)cc2Cl)nc2ccccc12,0.8,2.7,-4.5,5.9,3.9
CCOc1ncccc1C(=O)OCc1cc(=O)oc2c(C)c(C)ccc12,x,1.0,75.0*,x,x
Clc1ccc(OCc2nnc(SCc3nnc(-c4ccccc4)o3)o2)c(Cl)c1,1.6,1.0,76.5*,1.9,-2.9
COc1cccc(-c2nnc(SC(C(=O)c3c[nH]c4ccccc34)c3ccccc3)n2C)c1 (stereo not drawn),-1.9,29.4*,59.6,-1.6,-1.5
CCOC(=O)C1=C(N)N2C(=O)C(C)SC2=C(C(=O)OC)C1c1ccccc1OC (stereo not drawn),8.2,2.9,81.7*,2.8,-3.4
CC(C)(C)c1cc(Cl)c(O)c(NC(=S)NC(=O)c2cccnc2)c1,3.8,6.4,73.1*,0.3,6.1
Cc1ccc(S(=O)(=O)c2c(C)nn(C(C)(C)C)c2OC(=O)c2cccs2)cc1,0.5,-0.4,71.5*,0.6,-4.6
O=C(O)c1ccc(NN=Cc2cccc3nccnc23)cc1,x,16.9,x,x,x
